Activity calls are given as the source filed them. No cut-off for these calls is given here.
Tests used:
Oryctolagus cuniculus [1] = species on record: Oryctolagus cuniculus; test: Inotropic effect on isolated rabbit heart assessed as increase in left atrium stroke volume; assay type: functional, Cardiac atrium; set-up: concentration or dose not given beside the values
Outline: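 Isolated perfused rabbit left atrium, HEPES buffer pH 7.4 (mM: 118 NaCl, 4.7 KCl, 2.5 CaCl2, 1.2 MgCl2, 25 NaHCO3, 10 glucose, 10 HEPES; 0.1% BSA) pumped at 1.25 mL/min. 60 min stabilization, pacing 1.5 Hz. Single dose 3×10^-5 M (DMSO stock diluted in buffer) after control cycle; 12-min cycles, stroke volume read every 2 min. Reported as % stroke volume increase, means ± SE, ANOVA.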

Oryctolagus cuniculus [2] = species on record: Oryctolagus cuniculus; test: Chronotropic effect on isolated rabbit heart assessed as change in heart beats; assay type: functional
Outline: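 Heart rate measured in isolated rabbit hearts from the electrocardiogram in a volume conduction model. Samples at 3×10^-5 M, dissolved in DMSO and diluted in HEPES buffer. Rate recorded before (control) and after sample. Means ± SE, repeated measures compared by ANOVA, P < 0.05.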

Compound	Activity (Oryctolagus cuniculus [1]) [%]	Activity (Oryctolagus cuniculus [2]) [bpm]	Activity (Oryctolagus cuniculus [1]; Cardiac atrium)
Cc1cccc(C(=O)N2CCN(CC(=O)Nc3ccc4c(c3)CCc3nnc(C)n3-4)CC2)c1	8.8	–	–
Cc1[nH]c(=O)c(C#N)cc1-c1ccncc1 [MILRINONE]	4.7	–	–
Cc1nnc2n1-c1ccc(NC(=O)CN3CCN(Cc4ccc5c(c4)OCO5)CC3)cc1CC2	5.1	136.9	–
Cc1nnc2n1-c1ccc(NC(=O)CN3CCN(C(=O)c4cccc([N+](=O)[O-])c4)CC3)cc1CC2	–	–	inactive
CC(=O)N1CCN(CC(=O)Nc2ccc3c(c2)CCc2nnc(C)n2-3)CC1	–	–	inactive
O=C(CN1CCN(C(=O)c2ccccc2)CC1)Nc1ccc2c(c1)CCc1nnc(Cc3ccccc3)n1-2	–	–	inactive
Cc1nnc2n1-c1ccc(NC(=O)CN3CCN(Cc4ccccc4Br)CC3)cc1CC2	–	–	inactive
COc1ccc(CN2CCN(CC(=O)Nc3ccc4c(c3)CCc3nnc(C)n3-4)CC2)cc1	10.1	105.6	–
O=C(CN1CCN(Cc2ccccc2)CC1)Nc1ccc2c(c1)CCc1nnc(Cc3ccccc3)n1-2	13.2	109.3	–
Cc1nnc2n1-c1ccc(NC(=O)CN3CCN(C(=O)c4ccc([N+](=O)[O-])cc4)CC3)cc1CC2	–	–	inactive
O=C(CN1CCN(Cc2ccc3c(c2)OCO3)CC1)Nc1ccc2c(c1)CCc1nnc(Cc3ccccc3)n1-2	5.2	89.2	–
Cc1ccc(C(=O)N2CCN(CC(=O)Nc3ccc4c(c3)CCc3nnc(Cc5ccccc5)n3-4)CC2)cc1	0.7	–	–
Cc1nnc2n1-c1ccc(NC(=O)CN3CCN(C(=O)c4ccccc4)CC3)cc1CC2	–	–	inactive
Cc1cccc(C(=O)N2CCN(CC(=O)Nc3ccc4c(c3)CCc3nnc(Cc5ccccc5)n3-4)CC2)c1	0.5	–	–
COc1cc(CN2CCN(CC(=O)Nc3ccc4c(c3)CCc3nnc(C)n3-4)CC2)ccc1OCc1ccccc1	9	111.5	–
Cc1nnc2n1-c1ccc(NC(=O)CN3CCN(C(=O)c4cccc(Cl)c4)CC3)cc1CC2	–	–	inactive
Cc1nnc2n1-c1ccc(NC(=O)CN3CCN(Cc4ccccc4)CC3)cc1CC2	–	–	inactive
Cc1ccc(C(=O)N2CCN(CC(=O)Nc3ccc4c(c3)CCc3nnc(C)n3-4)CC2)cc1	1.3	–	–
O=C(CN1CCN(C(=O)c2cccc(Cl)c2)CC1)Nc1ccc2c(c1)CCc1nnc(Cc3ccccc3)n1-2	2.4	–	–
COc1ccc(C(=O)N2CCN(CC(=O)Nc3ccc4c(c3)CCc3nnc(C)n3-4)CC2)cc1OC	5.3	129.2	–
